According to article PMC11533052 (Nanoscale Advances, 2024):

Key:
4T1 tumor-bearing mice [1] = test: In vivo anti-tumor research in 4T1 tumor-bearing mice; set-up: species or system BALB/c mice
Procedure, shortened: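 Female BALB/c mice (6 weeks, 16–18 g) received 4T1 cells (1 × 10^7 cells per mL, 100 μL) s.c. into the right forelimb axilla. At about 100 mm3 tumor volume, mice were randomised (n = 5) to saline, free drug, or drug-loaded hydrogel (1 mg mL-1 drug : 20 mg mL-1 peptide). Dosing was s.c. near the tumor at 100 μL/20 g, giving […], on day 1. Weight and tumor volume were recorded. Tumors and organs were taken at day 7, formalin-fixed, H&E and TUNEL stained.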

4T1 tumor-bearing mice [2] = test: In vivo biological distribution analysis; set-up: species or system BALB/c mice; details: DiR 1 mg kg^−1 s.c. near the tumor, n = 3
Procedure, shortened: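 4T1 tumor-bearing mice (tumor about 200 mm3) were randomised (n = 3) to free near-infrared dye DiR at 1 mg kg-1 or hydrogel-loaded DiR at the equivalent dose, injected s.c. near the tumor at 100 μL/20 g. Anaesthetised mice were imaged live at 1, 6, 12, 24, 48 and 96 h (λex 748 nm, λem 780 nm). At 96 h, mice were euthanised and organs collected.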

Question: Which results are given for `COc1cccc2c1C(=O)c1c(O)c3c(c(O)c1C2=O)C[C@@](O)(C(=O)CO)C[C@@H]3O[C@H]1C[C@H](N)[C@H](O)[C@H](C)O1` [DOX, doxorubicin]?
Answer: tumor growth inhibition (4T1 tumor-bearing mice [1]; 7 days, versus NS group, n = 5): significant tumor growth inhibition; body weight of mice at start (4T1 tumor-bearing mice [1]; day 1, s.c. near the tumor, DOX 1 mg mL^−1, 100 μL/20 g, n = 5): 18.8 g; histology of major organs (H&E) (4T1 tumor-bearing mice [1]; heart, liver, spleen, lung, kidney after 7 days of treatment): significant necrosis of heart and liver cells; body weight of mice at end (4T1 tumor-bearing mice [1]; within 7 days, s.c. near the tumor, DOX 1 mg mL^−1, 100 μL/20 g, n = 5): 16.9 g

Question: `CCCCCCCCCCCCCCCCCCN1/C(=C/C=C/C=C/C=C/C2=[N+](CCCCCCCCCCCCCCCCCC)c3ccccc3C2(C)C)C(C)(C)c2ccccc21.[I-]` [DiR] was tested. Which “ex vivo fluorescence distribution in tumor and organs” value (4T1 tumor-bearing mice [2]; 96 hours after administration) did it give?
Answer: The value was “widespread fluorescence distribution”.

Question: And the “in vivo fluorescence over time” value (4T1 tumor-bearing mice [2]; live imaging 1–96 hours)?
Answer: Its value is “rapidly decreased over time”.
